The values that follow come from ChEMBL document CHEMBL1127085, “Derivatives of 2-(dipropylamino)tetralin: effect of the C8-substituent on the interaction with 5-HT1A receptors” (J Med Chem, 1993).

Test [1] concerns Rattus norvegicus. Kind of test: Antagonistic effect on 5-HT syndrome or behavior of rat at the dose of 32 umol/kg with saline. The test is classed as functional. An outline of the steps:
(§1)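 Compound (32 µmol/kg sc) or saline injected 10 min before (R)-8-OH-DPAT (1.0 µmol/kg sc). Flat body posture, forepaw treading and hindlimb abduction scored during 30 min of observation. Results as number of rats showing the behaviour out of number tested; Fisher's exact probability test.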

Test [2] deals with Rattus norvegicus. The test is described as follows: Antagonistic effect on 5-HT syndrome or behavior of rat induced by (R)-8-hydroxy-DPAT at the dose of 32 and 1.0 umol/kg. Format: functional. The method in brief: as §1
For test [3], the system named is Rattus norvegicus. The test is described as follows: Antagonistic effect on body temperature of rat induced by (R)-1 at the dose of 32 and 1.0 umol/kg of compound (R)-1. Format: functional. The method in brief: (§2)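 Compound (32 µmol/kg sc) or saline injected 10 min before (R)-8-OH-DPAT (1.0 µmol/kg sc). Colonic temperature taken before injection and 30 min later; result is the change from the preinjection value. One-way ANOVA with Tukey HSD test.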

The test system of test [4] is Rattus norvegicus. Kind of test: Antagonistic effect on body temperature of rat induced by (R)-1 at the dose of 32 umol/kg with saline. The test is classed as functional. The method in brief: as §2
Test [5] deals with Rattus norvegicus. Kind of test: Induction of clear-cut 5-HT motor syndrome in normal rats at the dose of 30 micro mol/kg. The test is classed as functional.
The target in test [6] is T1, 5-hydroxytryptamine receptor 1A (Rattus norvegicus) (UniProt P19327).
T1 sequence (whole entry): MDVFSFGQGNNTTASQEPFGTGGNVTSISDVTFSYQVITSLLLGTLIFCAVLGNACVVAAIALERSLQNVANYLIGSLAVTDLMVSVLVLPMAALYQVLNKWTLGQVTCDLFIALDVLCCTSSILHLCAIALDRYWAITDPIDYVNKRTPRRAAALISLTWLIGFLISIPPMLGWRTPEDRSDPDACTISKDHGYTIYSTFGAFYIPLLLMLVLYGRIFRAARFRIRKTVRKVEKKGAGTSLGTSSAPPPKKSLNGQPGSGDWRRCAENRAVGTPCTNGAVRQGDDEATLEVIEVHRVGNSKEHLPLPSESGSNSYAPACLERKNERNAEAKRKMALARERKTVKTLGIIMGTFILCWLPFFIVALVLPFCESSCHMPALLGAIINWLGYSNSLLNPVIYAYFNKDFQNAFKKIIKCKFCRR
Kind of test: 5-HT (serotonin) turnover in rat hippocampus (p<0.01). The test is classed as functional, tissue-based. An outline of the steps:
(§3)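 Rats dosed sc (screening dose typically 32 µmol/kg, in 0.9% NaCl, 2 mL/kg); decapitated 5-10 min after the 30-min rating, […]. Hippocampus dissected and frozen. 5-HIAA/5-HT ratio measured by HPLC with electrochemical detection (+0.85 V) after perchloric acid homogenisation. Reported as percent of saline control, mean ± SEM, n = 4-6 per group; ANOVA with Tukey test.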

For test [7], the species on record is Rattus norvegicus. Kind of test: Dopamine (DA) turnover in rat corpus striatum (p<0.05). The test is classed as functional. An outline of the steps: (§4)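 Rats given compound sc in 0.9% NaCl (screening dose typically 32 µmol/kg); decapitated about 30 min after dosing. Hippocampus and corpus striatum dissected and frozen. Perchloric acid homogenates analysed by HPLC with electrochemical detection. Turnover taken as 5-HIAA/5-HT or DOPAC/DA, expressed as percent of saline control. Means ± SEM; n = 5-7 controls, 4-6 treated. ANOVA with Tukey test.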

The test system of test [8] is Rattus norvegicus. Kind of test: Change in body temperature of rats upon administration after 30 minutes (p<0.01). The test is classed as functional. An outline of the steps:
(§5)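 Colonic temperature taken with an electrical thermometer probe 3.5 cm deep, before and 30 min after sc injection in saline. Change reported in °C as mean ± SEM; animal numbers as in the cage-leaving test. ANOVA with Tukey test.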

Test [9] has as its target T1, 5-hydroxytryptamine receptor 1A (Rattus norvegicus). The test is described as follows: Number of rats displaying the 5-HT syndrome or leaving the cage out of the number of rats tested. Format: functional.
In test [10] the target is T2, 5-hydroxytryptamine receptor 1A (Rattus norvegicus, UniProt P19327).
T2 sequence (P19327 whole entry): T1 sequence (whole entry)
Kind of test: Binding affinity of 5-hydroxytryptamine 1A receptor using [3H]-8-OH-DPAT as radioligand. An outline of the steps:
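Membranes from cortex and hippocampus of male Sprague-Dawley rats, pooled from at least six rats, preincubated with 10 µM pargyline. Assay used 2 nM [3H]-8-OH-DPAT, test compound at 1-300 nM and 5 mg/mL tissue in 50 mM Tris-HCl with 4.0 mM CaCl2 and 5.7 mM ascorbate, pH 7.5. Incubated 10 min at 37 °C, filtered on GF/B, scintillation counted.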

In test [11] the test system is Rattus norvegicus. Kind of test: Ability produce 5-HT motor syndrome in reserpine (5 mg/kg, sc) pretreated rats at the dose of 3.2 micro mol/kg. Format: functional.
In test [12] the test system is Rattus norvegicus. Kind of test: Induction of clear-cut 5-HT motor syndrome in normal rats at the dose of 32 umol/kg. Format: functional.
The target of test [13] is T1, 5-hydroxytryptamine receptor 1A (Rattus norvegicus). The test is described as follows: Antagonistic effect on 5-HT syndrome or behavior of rat induced by (R)-1 at the dose of 32 and 1.0 umol/kg of compound (R)-1. The test is classed as functional. The method in brief: as §1
For test [14] the target is unchanged. Kind of test: 5-HT (serotonin) turnover in rat hippocampus. Format: functional, tissue-based. An outline of the steps:
as §4

The target of test [15] is T3, Dopamine receptor (Rattus norvegicus) (UniProt P25115+P19020+P30729+P18901+P61169). The test is described as follows: Dopamine (DA) turnover in rat corpus striatum. Format: functional, tissue-based. An outline of the steps:
as §4

Test [16] relates to Rattus norvegicus. Kind of test: Antagonistic effect on body temperature of rat induced by (R)-1 at the dose of 32 and 1 umol/kg of compound (R)-1. The test is classed as functional. An outline of the steps: as §2
The test system of test [17] is Rattus norvegicus. Kind of test: Change in body temperature of rats upon administration after 30 minutes. The test is classed as functional. An outline of the steps:
as §5

In test [18] the target is T3, Dopamine receptor (Rattus norvegicus). Kind of test: Effect of accumulation of DOPA in rat striatum at the dose of 32 umol/kg. Format: functional, tissue-based. The method in brief: (§6)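 Test compound given sc in 0.9% NaCl. NSD 1015 (287 µmol/kg sc) given 30 min later to inhibit aromatic L-amino acid decarboxylase; rats decapitated after a further 30 min. Hippocampus and striatum stored at -40 °C for up to 1 week. Perchloric acid homogenates with α-methyl-5-hydroxytryptophan internal standard; 5-HTP and DOPA measured by HPLC-EC. Percent of control, means ± SEM; ANOVA with Tukey test.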

Test [19] has as its system Rattus norvegicus. The test is described as follows: Effect of DOPA accumulation in rat striatum at the dose of 32 umol/kg. The test is classed as functional. An outline of the steps: as §6
For test [20], the target named is T1, 5-hydroxytryptamine receptor 1A (Rattus norvegicus). Kind of test: Induction of clear-cut 5-HT motor syndrome in reserpine (5 mg/Kg, sc) pretreated rats at the dose of 32 uM/Kg. The test is classed as functional, organism-based.
The subject of test [21] is Rattus norvegicus. The test is described as follows: Effect of accumulation of DOPA in rat striatum at the dose of 0.32 umol/kg (p<0.01). Format: functional. An outline of the steps:
as §6

Test [22] concerns Rattus norvegicus. Kind of test: Effect of DOPA accumulation in rat striatum at the dose of 0.32 umol/kg (p<0.01). The test is classed as functional. The method in brief: as §6
Test [23] has as its system Rattus norvegicus. Kind of test: Induction of clear-cut 5-HT motor syndrome in reserpine (5 mg/kg, sc) pretreated rats at the dose of 10 micro mol/kg. Format: functional.
Test [24] has as its system Rattus norvegicus. Kind of test: Induction of clear-cut 5-HT motor syndrome in normal rats at the dose of 10 micro mol/kg. The test is classed as functional.
Test [25] addresses T1, 5-hydroxytryptamine receptor 1A (Rattus norvegicus). Kind of test: 5-HT (serotonin) turnover in rat hippocampus (p<0.05). The test is classed as functional, tissue-based. An outline of the steps: as §3

Molecules are shown by their SMILES.

For the molecule `CCCN(CCC)[C@H]1CCc2c(F)ccc(O)c2C1`, the Effect in the test on Rattus norvegicus [1] and in the test on Rattus norvegicus [2] was 0 in each case. The Temperature in the test with Rattus norvegicus [3] is given as -0.76; with Rattus norvegicus [4], -0.02.
In the case of `CCCN(CCC)[C@@H]1CCc2cccc(OC)c2C1`, the Behavioral effect with Rattus norvegicus [5] came out at 4. The Turnover in test [6] was 66; in the test filed under Rattus norvegicus [7], 70. This molecule also displayed a Temperature in the test with Rattus norvegicus [8] of -1.5. The No. of rats in test [9] was 0.
For orientation: Ki means the dissociation constant of the complex between target and ligand, obtained from inhibition or displacement. Read a low Ki as tighter binding. `CCCN(CCC)C1CCc2cccc(CO)c2C1` (racemic) had a Ki in test [10] of 25 nM. In addition, the Behavioral effect with Rattus norvegicus [11] is reported as 3.
`CCCN(CCC)[C@@H]1CCc2cccc(OS(=O)(=O)C(F)(F)F)c2C1`: the Behavioral effect with Rattus norvegicus [12] came to 0. Moreover, in [13], the Effect was 4. Also, the values for the Turnover in test [14] and in test [15] were 106 and 93, respectively. The Temperature is reported as -4.18 in the test with Rattus norvegicus [16] and 0.5 with Rattus norvegicus [17]. Also, the No. of rats in test [9] came out at 4.
For the molecule `CCCN(CCC)C1CCc2cccc(C(=O)OC)c2C1` (racemic), the inhibition constant Ki in test [10] amounted to 2.4 nM. Further, the Accumulation was determined as 81 in test [18] and 59 in the test on Rattus norvegicus [19]. Moreover, the Behavioral effect in test [20] was determined as 4.
On to `CCCN(CCC)[C@H]1CCc2cccc(O)c2C1`, for which the Accumulation in the test on Rattus norvegicus [21] and with Rattus norvegicus [22] was 94 throughout. For the same molecule, the Behavioral effect with Rattus norvegicus [23] stood at 5; in the test with Rattus norvegicus [24] it was 4. Further, the results for the Turnover in [25] and in [15] were 72 and 106, respectively. Further, the Temperature in the test with Rattus norvegicus [8] is -2. In test [9], this molecule returned a No. of rats of 0.
